For 46 molecules, activation results are on record in PubChem BioAssay AID743238 (Broad Institute, 2013).

The whole screen tested about 360,000 compounds, of which about 200 (0.056%) were called active. The entries come from a sample that favours actives as a whole. A number with no mark means an inactive call.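 How the source made its calls: active means mean normalized replicate activation at least 10% and every replicate at or above 10%; inconclusive means only one of the two criteria met; inactive means mean below 10% and not all replicates reach 10%.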

This assay can be described thus: Xi reactivation inducers in mouse fibroblasts – imaging, XiGFP fibroblasts, GFP high-content imaging, set 2, primary screen (AID 743238).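 Further: 0% = median of on-plate neutral control wells and 100% = ellipticine 6 µM median.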 Conditions: % GFP-positive cells imaging, 3 d, at 7.58 µM, active compounds read high, cells co-treated with 5-aza-dC sensitizer, scaled so ellipticine positive control = 100%. The method in brief: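 System: XiGFP fibroblasts, SV40-immortalized. Medium: DMEM plus 5-aza-dC sensitizer. Doses: single point. Timing: 3 d treatment, 15 min room-temperature fixation. Control set: ellipticine 6 µM.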
With `C[C@@H]1CN([C@@H](C)CO)C(=O)CCCn2cc(nn2)CO[C@@H]1CN(C)S(=O)(=O)c1cccc(F)c1`, the activation is -0.223%. Regarding `C[C@H]1CCCCO[C@H](CN(C)C(=O)Nc2ccc(F)cc2)[C@@H](C)CN([C@@H](C)CO)C(=O)c2cc(NC(=O)CCC(F)(F)F)ccc2O1`, the activation is -0.105%. Turning to `CNC(=O)C[C@H]1CC[C@@H]2[C@H](COc3ccc(NC(=O)Nc4cccc(F)c4)cc3C(=O)N2C)O1`, the activation was 0.022%.

As for `COc1ccc2c3c(n(C)c2c1)[C@H](CO)N(CC1CCOCC1)CC31CCN(C(C)=O)CC1`, the activation was 0.008%. With `C=C(C)C[C@H]1CCn2cc(nn2)COCCNC1=O` the figure was 0.348%. The figure for `COc1ccccc1-c1ccc([C@H]2[C@@H](CO)N(CC3CC3)C23CN(S(C)(=O)=O)C3)cc1` is 0.04%; for `O=C([C@@H]1[C@@H](CO)[C@@H]2Cn3c(ccc(-c4cncnc4)c3=O)[C@@H]2N1C(=O)C1CCC1)N1CCCCC1` it is 0.322%; for `CCC(=O)Nc1ccc2c(c1)C(=O)N(C)C[C@@H](OC)[C@@H](C)CN(C(=O)CN(C)C)[C@@H](C)CO2` it is 0.206%.

On to `CC(C)(C)n1nc2c(c1NC(=O)c1cc3ccccc3o1)CSC2`, for which the activation is 0%. With `Cc1ccccc1-c1ccc([C@H]2[C@@H](CO)N3C(=O)CN(C(=O)c4ccncc4)C[C@@H]23)cc1` the figure was -0.015%; with `CCC(=C/c1sc2ccc3ccccc3c2[n+]1C)/C=C1\Sc2ccc3ccccc3c2N1C`, 68% (active); with `O=C(C[C@@H]1C[C@H]2c3cc(NC(=O)NC4CCCC4)ccc3O[C@H]2[C@H](CO)O1)NCc1cc(F)ccc1F`, 0.0125%. Consider `CN1CCN(C(=O)C[C@H]2CC[C@H]3[C@@H](COC[C@H](O)CN3CC3CCCC3)O2)CC1`, for which the activation is 0.0235%. With `C[C@H]1CCCCO[C@@H](CN(C)C(=O)Nc2ccccc2)[C@@H](C)CN([C@@H](C)CO)C(=O)c2cc(NC(=O)CCC(F)(F)F)ccc2O1` the figure was 0.045%. The figure for `COc1cc(CN2CC3(CN(S(=O)(=O)c4cccs4)C3)c3c(n(C)c4cc(OC)ccc34)[C@H]2CO)cc(OC)c1` is 0.325%; for `C[C@@H]1CCCCO[C@H](CN(C)Cc2ccncc2)[C@@H](C)CN([C@H](C)CO)C(=O)c2cc(NS(C)(=O)=O)ccc2O1` it is -0.0215%; for `COc1ccc(S(=O)(=O)N(C)C[C@@H]2Oc3ccc(NC(=O)CCN4CCOCC4)cc3CC(=O)N([C@@H](C)CO)C[C@@H]2C)cc1` it is -1.18%. The figure for `O=C(C[C@@H]1CC[C@@H](NC(=O)c2ccc3c(c2)OCO3)[C@H](CO)O1)NCc1ccc(F)cc1` is 0.149%; for `CC(C)NC(=O)N(C)C[C@@H]1Oc2c(cccc2N(C)C)C(=O)N([C@H](C)CO)C[C@@H]1C` it is 0.155%. On to `O=C(NCc1ccc(F)cc1)[C@@H]1[C@@H](CO)[C@@H]2Cn3c(cccc3=O)[C@@H]2N1C(=O)c1cccnc1`, for which the activation is 0.173%. The figure for `CCCC#Cc1ccc([C@H]2[C@H]3CN(C(=O)c4cccnc4)CC(=O)N3[C@H]2CO)cc1` is -0.0225%; for `CCCN1[C@H](CO)[C@H](c2ccc(C#CC3CCCCC3)cc2)[C@@H]1CNC(=O)C1CC1` it is 0.049%. The figure for `O=C(C[C@@H]1CC[C@@H](NC(=O)C2CCOCC2)[C@H](CO)O1)NCC1CC1` is -0.115%.

For `C[C@@H]1CN([C@@H](C)CO)C(=O)c2cc(NC(=O)Nc3cccc4ccccc34)ccc2O[C@@H](C)CCCCO[C@@H]1CN(C)S(=O)(=O)c1ccc(Cl)cc1`, the activation is 0.307%. With `CO[C@@H]1CN(C)C(=O)c2ccc(NC(=O)C3CC3)cc2OC[C@H](C)N(C(=O)c2ccccc2)C[C@@H]1C` the figure was 0.643%. The figure for `COc1cccc(CNC(=O)C[C@@H]2CC[C@H]3[C@@H](COc4ccc(NC(=O)c5cccs5)cc4C(=O)N3C)O2)c1` is -0.028%; for `CCN1/C(=C\c2ccc3ccccc3[n+]2CC)Sc2cc(C)ccc21` it is 415% (active). The figure for `Cc1noc(C)c1NC(=O)N[C@@H]1C=C[C@@H](CC(=O)Nc2ccccc2)O[C@H]1CO` is 0.193%; for `C[C@H]1CN([C@@H](C)CO)C(=O)c2cc(C3=CCCC3)cnc2O[C@H]1CN(C)Cc1ccccc1C(=O)O` it is -0.072%. Regarding `CS(=O)(=O)N1[C@H](C#N)[C@H](c2ccccc2-c2ccc(F)cc2)[C@@H]1CO`, the activation was 0.0935%.

Turning to `Cc1ccc(S(=O)(=O)N(C)CC(=O)NCCc2c[nH]c3ccccc23)cc1`, the activation is 0.082%. With `C[C@H](O)C#Cc1ccc2c(c1)O[C@H](CN(C)Cc1ccccn1)[C@@H](C)CN([C@@H](C)CO)S2(=O)=O` the figure was -0.095%; with `C[C@H](NC(=O)C[C@H]1C=C[C@@H](NC(=O)C2CCOCC2)[C@@H](CO)O1)c1ccccc1`, 0.456%; with `O=C(C[C@@H]1C=C[C@H](NC(=O)Nc2ccccc2F)[C@H](CO)O1)NCc1ccc(F)cc1`, 0.215%. Take `CN1CCN(C(=O)C[C@@H]2CC[C@@H]3[C@H](COC[C@H](O)CN3CC3CCOCC3)O2)CC1`: the activation is 0.0745%. The figure for `O=C(c1ccc(F)cc1)N1CC(=O)N2[C@@H](CO)[C@H](c3ccc(C4=CCCC4)cc3)[C@@H]2C1` is 0.604%; for `CNc1ccc([N+](=O)[O-])cc1C(=O)O` it is 34.2% (active).

As to `CO[C@@H]1CN(C)C(=O)c2cc(NC(=O)c3cccc(F)c3)ccc2OC[C@H](C)N(C)C[C@@H]1C`, the activation is -0.118%. With `CO[C@H]1CN(C)C(=O)c2cc(NC(=O)C3CC3)ccc2OC[C@@H](C)NC[C@H]1C` the figure was 0.168%; with `COc1ccc2c3c(n(C)c2c1)[C@@H](CO)N(C(C)=O)CC31CCN(Cc2ccc(Cl)cc2)CC1`, 0.225%; with `Cc1cccc2cc3c(N)c(C(=O)N4CCCc5ccccc54)sc3nc12`, 39.9% (active). In the case of `CCCC#Cc1ccc([C@H]2[C@H]3CN(C(=O)Nc4cc(F)ccc4F)CC(=O)N3[C@H]2CO)cc1`, the activation was 0.26%. As to `CNc1cncc(-c2cccc(C(=O)N3CCOCC3)c2)n1`, the activation was 0.023%.

For `COc1ccc2c3c(n(C)c2c1)[C@@H](CO)N(Cc1ccccc1F)CC31CCN(C(=O)C2CCOCC2)CC1`, the activation was -0.019%. Take `COCC(=O)Nc1ccc2c(c1)C(=O)N(C)[C@@H]1CC[C@H](CC(=O)NCC3CC3)O[C@H]1CO2`: the activation is 0.286%. With `C[C@@H](NC(=O)[C@H]1[C@H](CO)[C@H]2Cn3c(cccc3=O)[C@@H]1N2Cc1cccnc1)c1ccccc1` the figure was 0.133%.
